# Measurements pooled from the literature.
# Target: Casein kinase I isoform epsilon (CSNK1E, Homo sapiens, UniProt P49674)
SMILES,assay,setting,remaining binding
O=C(NCCCN1CCOCC1)c1ccc(Nc2ncc(Cl)c(-c3ccc(Cl)s3)n2)cc1,"binding, competition with immobilised ligand",1 µM,100%
Cc1cc(NC(=O)c2cccc(S(F)(F)(F)(F)F)c2)cc(-n2ccn3nc(-c4cccnc4)cc23)c1,"cell-free assay, competition with immobilised ligand",1 µM,75.7%
C[C@@H]1CCN(c2nccc(-c3cnn4ncccc34)n2)C1,binding,1 µM,86%
Nc1ncc2c(n1)-c1c([nH]c3ccc(C#CC4CC4)cc13)CCCC2,"binding, competition with immobilised ligand",1 µM,100%
O=C(Nc1c[nH]nc1C(=O)NC1CCNCC1)c1cc(F)cc(F)c1,"binding, competition with immobilised ligand",1 µM,73%
CN(C)c1nccc(-c2cnc3ncccn23)n1,binding,1 µM,65%
CNC(=O)[C@@H]1CC[C@@H](n2c(-c3ccc4cnccc4c3)nc3ccc(C(=O)NCc4cccc(C(N)=O)c4)cc32)C1,"binding, competition with immobilised ligand",1 µM,100%
CC(=O)N1CCC(c2ccc(C(=O)NC3=NCCN3)cc2C(F)(F)F)CC1,"cell-free assay, competition with immobilised ligand",1 µM,100%
F[C@@H]1CCN(c2nccc(-c3cnn4ncccc34)n2)C1,binding,1 µM,85%
O=C1NC(c2ccccn2)Sc2ccccc21 (stereo not shown),"cell-free assay, competition with immobilised ligand",1 µM,98%
CCN1CCN(Cc2ccc(C(=O)Nc3ccc(C)c(Oc4ccc5c(c4)CC(=O)N5)c3)cc2C(F)(F)F)CC1,"binding, competition with immobilised ligand",1 µM,100%
Cc1cnn2ncc(-c3ccnc(N(C)C)n3)c2c1,binding,1 µM,60%
O=C(c1ccc(Nc2nccc(-c3cc4ccccc4s3)n2)cc1)N1CCC(N2CCCC2)CC1,"binding, competition with immobilised ligand",1 µM,100%
CNCc1ccccc1-c1csc([C@@H](C)Nc2nc(C)nc3cc(OC)c(OC)cc23)c1,"cell-free assay, competition with immobilised ligand",1 µM,99%
O=C(c1ccc(Nc2ncc(Cl)c(-c3cc4ccccc4s3)n2)cc1)N1CCC(N2CCCC2)CC1,"binding, competition with immobilised ligand",1 µM,100%
N[C@H]1CCN(c2nccc(-c3cnn4ncccc34)n2)C1,binding,1 µM,47%
Cc1c(NC(=O)c2cc(C(N)=O)nc3cc(F)ccc23)c(C(F)(F)F)nn1Cc1ccc(C(C)(C)C)cc1,"cell-free assay, competition with immobilised ligand",1 µM,91%
CN(CCCC(F)(F)F)c1nccc(-c2cnn3ncccc23)n1,binding,1 µM,100%
C[C@@H]1CN(c2cc(-c3n[nH]c4ccc(OC5(C)CC5)cc34)ncn2)C[C@H](C)O1,"cell-free assay, competition with immobilised ligand",0.1 µM,100%
FC(F)(F)Oc1cccc(-c2cnc3ccc(-c4ccncc4)nn23)c1,"cell-free assay, competition with immobilised ligand",5 µM,12%
COc1ccnn2ncc(-c3ccnc(N(C)C)n3)c12,binding,1 µM,75%
O=c1nc(-c2ccccn2)sc2ccccc12,"binding, competition with immobilised ligand",1 µM,88%
